NF-kB neuron act – NF-kB expression increase, human neuronal cells; 190,000 compounds, 1.6% hits; NF-kB reporter expression; hits give high values; fold change at 12.5 µM; AID 1239; in the data active = fold change above about 3.3
STAT3 act – STAT3 signaling activation. U3A cells, IL-6 STAT3-luciferase reporter, luminescence; 100% = signal with IL-6 EC80 alone. activation (% of control), % at 5.6 µM. 190,000 compounds, 0.91% hits. AID 871;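 active = activation above the screen-wide mean of compound activation plus 3 SD, cut at about 130% in these data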;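 also: 0% = background luminescence of wells with medium and substrate only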
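Material: STAT3-luciferase reporter U3A cells. Controls: IL-6-treated wells, 100% activation. Read-out: % activation versus median of IL-6-stimulated wells. Probe or stimulus: IL-6 stimulus at 33 ng/mL final. Timing: compound 1 h, then IL-6 6 h at 37 °C. Signal: reporter luminescence signal.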
STAT1 activator – STAT1 signaling activation; NIH 3T3 STAT1-luciferase reporter, IFN-gamma, luminescence; 100% = IFN-gamma alone, no compound; activation (% of control), % at 5.5 µM; 200,000 compounds, 2.6% hits;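 active = activation above the screen-wide mean activation plus 3 SD, cut at about 130% in these data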;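 also: raw ratio to IFN-gamma control signal so 100% means no change and 0% no light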
STAT3 inh – STAT3 signaling inhibition; 190,000 compounds, 0.89% hits; inhibition, % at 5.5 µM; U3A cells, IL-6 STAT3-luciferase reporter, luminescence; host cell line lacks STAT1;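 active = inhibition above the mean inhibition across all screened compounds plus 3 SD, cut at about 44% in these data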;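 also: 0% = DMSO only wells and 100% = 100 µM nifuroxazide control wells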
APP 5'UTR act – activates APP 5'UTR luciferase reporter. SH-SY5Y APP 5'UTR luciferase reporter, luminescence; zero percent = DMSO vehicle wells. activation, % at 2 µM. 190,000 compounds, 1% hits. AID 1276;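 active = activation above a set limit, based on mean plus 3 SD of controls, cut at about 140% in these data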
STAT1 blocker – STAT1 signaling inhibition. NIH 3T3 STAT1-luciferase reporter, IFN-gamma, luminescence. inhibition, % at 5.5 µM. 200,000 compounds, 0.35% hits. AID 920;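 active = inhibition above a set limit, the mean inhibition across all tested compounds plus 3 SD, cut at about 34% in these data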;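 also: 0% = IFN-gamma with DMSO and 100% = IFN-gamma with 300 µM nifuroxazide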
Active calls of the source: *; / = not tested or not shown. An excerpt weighted towards active compounds, which were near 4.9% of everything screened.

SMILES | NF-kB neuron act | STAT3 act | STAT1 activator | STAT3 inh | APP 5'UTR act | STAT1 blocker
COc1cccc(NC(=S)N(CCCN2CCOCC2)Cc2cn(C)c3ccccc23)c1 | 0.73 | 99 | 104 | 1 | 11 | -4
CN(C(=O)COC(=O)CCc1c[nH]c2ccccc12)C(c1ccccc1)c1ccccc1 | 1.1 | 106 | 105 | -9 | 21 | -5
COc1ccc(S(=O)(=O)N(CC(=O)NC2CC2)c2ccc(C)cc2)cc1OC | 1.2 | 101 | 102 | 3 | -10 | -3
Cc1ccc(-n2nc3c(n2)/C(=N/O)CC/C3=N\O)cc1 | 4.7* | 91 | 130* | 10 | 86 | -33
NC(=O)c1cccnc1Nc1cccc(F)c1 | 1.3 | 109 | 113 | -8 | 0 | -15
CCOC(=O)c1nn(-c2ccc(C)cc2)cc1C(=O)c1ccccc1 | 6.6* | 93 | 144* | 6 | 145* | -48
CN(C(=O)COC(=O)c1ccc([N+](=O)[O-])cc1N)c1ccccc1 | 0.96 | 87 | 102 | 18 | 4 | -2
CCOC(=O)C(C)N1C(=O)S/C(=C/c2cc(C)n(-c3ccccn3)c2C)C1=O (configuration not stated) | 1.8 | 113 | 126 | -14 | 140* | -26
c1ccc(CNc2ncnc3c2cnn3-c2ccccc2)cc1 | 2.1 | 99 | 127 | 7 | -18 | -30
CCOC(=O)c1c(C)[nH]c(N=Nc2cccc(C)c2)c1C | 3.4* | 106 | 138* | -3 | 158* | -41
O=C(Cn1cnc2ccccc2c1=O)c1ccc2c(c1)OCCO2 | 3.6* | 101 | 137* | 2 | 151* | -40
COc1ccc(OCc2cccc(C(=O)O)c2)cc1 | 8.6* | / | / | / | / | /
O=c1c(-c2cc3ccccc3o2)[n+]([O-])c2ccccc2n1OCc1ccccn1 | 2.1 | 128 | 142* | -28 | 10 | -46
CCc1nc2ccc(C(=O)O)cc2nc1CC | 6.1* | 69 | 102 | 37 | 53 | -2
Cc1ccc(OCCn2c(=O)n(C)c3ccccc32)cc1 | 2.6 | 99 | 150* | 2 | 118 | -53
O=C(Nc1ccc(Cl)cn1)c1ccccc1F | 2.9 | 90 | 133* | 12 | 183* | -36
N/C(=N\OC(=O)/C=C/c1ccccc1Cl)c1ccccn1 | 4.1* | 43 | 59 | 69* | 124 | 43*
N#C/C(=C/Nc1ccccc1)c1ccsc1 | 1.2 | 99 | 99 | 1 | 15 | -10
CN(C)c1ccc([C@@H]2[C@@H]([N+](=O)[O-])[C@H]3C=Cc4ccccc4N3[C@H]2C(=O)c2ccc(Cl)cc2)cc1 | 0.45 | 145* | 88 | -55 | 44 | 14
CCOCC(=O)Nc1cc(Cl)c(OC)cc1OC | 1.2 | 85 | 105 | 20 | 7 | -8
CN1C=CC=C/C1=C1\SC(=S)N(N)C1=O | 1 | 101 | 106 | 1 | 25 | -8
CCc1nnc(NC(=O)Nc2ccccc2OC)s1 | 1.9 | 94 | 120 | 12 | 53 | -22
NS(=O)(=O)c1ccc(CCNC(=O)NC2(C(F)(F)F)Oc3ccccc3O2)cc1 | 3.9* | 103 | 117 | 0 | -25 | -18
O=C(CSCc1ccccc1F)NCc1ccccc1 | 1.9 | 106 | 133* | -2 | 12 | -33
COc1cccc(CN2CCN(Cc3cccc4nonc34)CC2CCO)c1 (configuration not stated) | 1.2 | 107 | 101 | -3 | 11 | -3
SMILES | NF-kB neuron act | STAT3 act | STAT1 activator | STAT3 inh | APP 5'UTR act | STAT1 blocker
COc1ccc2nc(SCC(=O)N3CCCCCC3)c(C#N)cc2c1 | 0.65 | 98 | 85 | 6 | 15 | 16
COc1ccc(C(=O)Nc2ccc(Cl)c(Cl)c2)c(OC)n1 | 4.6* | 136* | 131* | -40 | 42 | -34
Cc1[nH]nc(Nc2ccccc2)c1[N+](=O)[O-] | 2 | 95 | 104 | 14 | 12 | -5
Cc1ccnc(N2C(=O)c3cccc4c([N+](=O)[O-])ccc(c34)C2=O)c1 | 4.7* | 98 | 89 | 9 | -37 | 12
COc1ccc2c(c1)CCc1c(C(=O)NC3CCCCC3)noc1-2 | 2.6 | 103 | 129* | 1 | 145* | -33
O=C(C1COc2ccccc2O1)N1CCc2ccccc21 (configuration not stated) | 1.9 | 99 | 131* | 5 | 50 | -34
Cc1cc(C)c2nc3nc(C)c(C)cc3c(N)c2c1 | 0.84 | 122 | 143* | -19 | -4 | -46
CC(NC(=O)OC(C)(C)C)C(=O)NC(CCC(=O)OCc1ccccc1)C(N)=O (configuration not stated) | 0.97 | 94 | 104 | 18 | 16 | -5
